Source: ChEMBL document CHEMBL1145155, “Synthesis and identification of [1,3,5]triazine-pyridine biheteroaryl as a novel series of potent cyclin-dependent kinase inhibitors” (J Med Chem, 2005)
Values belong to the compound of their own block, whether it stands above or below them.

Experiments:
[1] = target: Vascular endothelial growth factor receptor 2 (Homo sapiens, UniProt P35968); test: Inhibition of vascular endothelial growth factor receptor 2
[2] = Inhibition of [Ca(2+)]/Calmodulin dependent kinase
[3] = target: Fibroblast growth factor receptor 2 (Homo sapiens, UniProt P21802); test: Inhibition of Fibroblast growth factor receptor 2
Casein kinase II = Casein kinase II (Homo sapiens, UniProt P19784+P67870+P68400); test: Inhibition of Casein kinase II; format: protein-complex assay
[4] = Inhibition of Protein kinase C gamma
[5] = target: T1, Cyclin-dependent kinase 1 (Homo sapiens, UniProt P06493); test: Inhibition of cyclin dependent kinase CDK1
How it was run: (§1)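 Incubated 1 h at 30 °C on a streptavidin-coated plate, stopped by washing with PBS containing 100 mM EDTA, then scintillation counted. Conditions varied slightly by kinase. IC50 was derived by linear regression of % inhibition versus untreated controls.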

[6] = target: Cyclin-dependent kinase 4/cyclin D1 (Homo sapiens, UniProt P11802); test: Inhibition of CDK4/cyclin D1; format: protein-complex assay; how it was run: as §1
HCT-116 = test: Inhibitory concentration of compound against growth of HCT116 cells; conditions: Homo sapiens
[7] = Inhibitory concentration of compound against growth of MES SA/Dx 5 cells (high p glycoprotein); conditions: Homo sapiens, MES-SA/Dx5
[8] = target: Cyclin-dependent kinase 7/ cyclin H (Homo sapiens, UniProt P50613); test: Inhibition of CDK7/cyclin H; format: protein-complex assay
How it was run: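 Run by Upstate Biotech as a contract panel: kinase phosphorylation of an appropriate peptide/protein substrate with 100 μM ATP, under conditions linear with time. IC50 is the average of two separate determinations.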

A-375 = test: Inhibitory concentration of compound against growth of A-375 cells; conditions: Homo sapiens
[9] = target: Cyclin-dependent kinase 5/CDK5 activator 1 (Homo sapiens, UniProt Q00535)
[10] = target: RAC-beta serine/threonine-protein kinase (Homo sapiens, UniProt P31751); test: Inhibition of PKB beta
[11] = target: Cyclin-dependent kinase 2/cyclin A (Homo sapiens, UniProt P24941); test: Inhibitory concentration of compound against CDK2/cyclin A; format: protein-complex assay
[12] = target: Cyclin-dependent kinase 1/cyclin B (Homo sapiens, UniProt P06493); test: Inhibition of Cyclin-dependent kinase 1-cyclin B; format: protein-complex assay
[13] = Inhibition of Glycogen synthase kinase-3 beta
U-937 = test: Inhibitory concentration of compound against growth of U-937 cells; conditions: Homo sapiens
HeLa = test: Inhibitory concentration of compound against growth of HeLa cells; conditions: Homo sapiens
[14] = target: Mitogen-activated protein kinase 1 (Homo sapiens, UniProt P28482); test: Inhibition of ERK 2
[15] = Inhibitory concentration of compound against growth of MES SA cells (low p glycoprotein); conditions: Homo sapiens
CDK6/cyclin D3 = CDK6/cyclin D3 (Homo sapiens, UniProt Q00534); test: Inhibition of CDK6/cyclin D3; format: protein-complex assay
How it was run: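 Run in an external kinase panel. Kinase phosphorylation of the appropriate peptide/protein substrate was measured with 100 μM ATP, under conditions linear with time. IC50 is the average of two separate determinations.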

[16] = target: T1, Cyclin-dependent kinase 1; test: Inhibition of cyclin dependent kinase (CDK1)
How it was run: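 Radiometric FlashPlate assay: biotinylated peptide substrate at 0.025 μM with 33P-γ-ATP plus 10 μM ATP in 50 mM Tris-HCl pH 8, 10 mM MgCl2, 0.1 mM Na3VO4, 1 mM DTT. Incubated 1 h at 30 °C, stopped by PBS/100 mM EDTA wash, then scintillation counted. Inhibition is relative to untreated controls; IC50 from linear regression of percent inhibition. Conditions varied slightly per kinase.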

IC50 [1]: > 10 µM
SMILES: OCCCNc1cncc(-c2ncnc(Nc3cccc(Cl)c3)n2)n1

SMILES: OCCCNc1cc(-c2ncnc(Nc3cccc(Cl)c3)n2)ccn1
IC50 [2]: > 10 µM | IC50 [3]: > 10 µM | IC50 (Casein kinase II): > 10 µM | IC50 [4]: > 10 µM | IC50 [5]: 0.021 µM | IC50 [6]: 0.308 µM | IC50 (HCT-116): 0.023 µM | IC50 [7]: 0.235 µM | IC50 [8]: 0.126 µM | IC50 (A-375): 0.028 µM | IC50 [9]: 0.003 µM | IC50 [10]: > 10 µM | IC50 [11]: 0.007 µM | IC50 [12]: 0.021 µM | IC50 [13]: 0.02 µM | IC50 (U-937): 0.031 µM | IC50 (HeLa): 0.033 µM | IC50 [14]: > 10 µM | IC50 [15]: 0.228 µM | IC50 (CDK6/cyclin D3): 0.356 µM

IC50 [16]: 0.344 µM | IC50 [1]: 4.14 µM
SMILES: OCCCNc1cncc(-c2ncnc(Nc3ccc4c(c3)OCCO4)n2)c1

IC50 [1]: 5.03 µM
SMILES: OCCCNc1cncc(-c2ncnc(Nc3ccc(N4CCOCC4)cc3)n2)c1

IC50 [16]: 0.06 µM | IC50 [1]: 2.01 µM
SMILES: OCCCNc1cncc(-c2ncnc(Nc3cccc(Cl)c3)n2)c1

IC50 [16]: 1.11 µM | IC50 [1]: 1.07 µM
SMILES: Nc1nc(Nc2cccc(Cl)c2)nc(-c2ccnc(NCCCO)c2)n1
